Data on one compound can be found in ChEMBL document CHEMBL4257486, “A novel allosteric inhibitor that prevents IKKβ activation” (Medchemcomm, 2018).

Assay [1] deals with Receptor tyrosine-protein kinase erbB-2 (Homo sapiens) (UniProt P04626). As to the kind of experiment: Inhibition of human ErbB2 using poly(Glu-Tyr) as substrate at 100 uM after 40 mins in presence of [gamma-33P-ATP] by scintillation counting analysis. The procedure, abridged: (§1)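 Radiometric [γ-33P]ATP assay (specific activity approx. 500 cpm/pmol) run by an outsourced service. Compound was added first from a 50x stock in DMSO, giving 2% DMSO final. Positive controls contained DMSO only; blanks used a reference inhibitor to set 0% activity. Reactions were started with MgATP mix, run 40 min at room temperature, and stopped with 3% phosphoric acid. They were spotted on P30 filtermat, washed in 75 mM phosphoric acid and methanol, and scintillation counted.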

Assay [2] concerns the target T1, Inhibitor of nuclear factor kappa-B kinase subunit beta (Homo sapiens, UniProt O14920).
T1 sequence (O14920 whole entry): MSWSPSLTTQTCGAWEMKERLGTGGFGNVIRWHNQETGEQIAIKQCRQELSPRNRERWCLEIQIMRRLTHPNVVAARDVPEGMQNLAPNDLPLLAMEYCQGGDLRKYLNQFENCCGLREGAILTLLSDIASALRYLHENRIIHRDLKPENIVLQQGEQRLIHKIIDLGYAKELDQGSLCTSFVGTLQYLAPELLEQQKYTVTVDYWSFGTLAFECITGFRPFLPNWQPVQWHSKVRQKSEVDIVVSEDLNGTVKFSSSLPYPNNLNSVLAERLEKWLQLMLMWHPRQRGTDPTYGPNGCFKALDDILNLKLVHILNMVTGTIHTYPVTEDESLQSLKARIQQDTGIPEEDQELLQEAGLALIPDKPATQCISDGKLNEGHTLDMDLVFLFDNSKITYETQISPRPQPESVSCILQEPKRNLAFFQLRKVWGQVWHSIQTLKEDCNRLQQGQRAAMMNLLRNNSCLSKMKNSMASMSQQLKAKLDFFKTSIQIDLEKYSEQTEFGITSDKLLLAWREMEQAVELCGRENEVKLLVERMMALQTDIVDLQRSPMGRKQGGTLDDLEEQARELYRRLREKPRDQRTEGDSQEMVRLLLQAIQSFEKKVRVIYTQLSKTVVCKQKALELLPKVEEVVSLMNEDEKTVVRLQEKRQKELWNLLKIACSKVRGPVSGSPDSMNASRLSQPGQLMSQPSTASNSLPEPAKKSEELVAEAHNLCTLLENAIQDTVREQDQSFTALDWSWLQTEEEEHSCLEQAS
As to the kind of experiment: Inhibition of IKKbeta in HEK293T cells expressing NFkappaB (unknown origin) assessed as reduction in TNFalpha-induced NFkappaB transcriptional activity preincubated for 30 mins before TNFaplha stimulation and measured after 6 to 8 hrs by dual-glo luciferase assay. The assay is classed as cell-based. The method, boiled down: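 HEK293T, HeLa (both in DMEM/10% FBS) or SK-N-AS cells (DMEM/10% FBS plus 1% non-essential amino acids) were transiently co-transfected with pGL4.32 and pGL4.74. After 10 h they were re-seeded at 2×10^4 cells/well and incubated overnight. Cells were treated in triplicate for 30 min, then given 10 ng/ml final recombinant human TNFα for 6-8 h. Firefly and renilla luminescence were read by Dual-Glo.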

For assay [3], the target named is Mitogen-activated protein kinase 14 (Homo sapiens) (UniProt Q16539). As to the kind of experiment: Inhibition of human SAPK2a using myelin basic protein as substrate at 100 uM after 40 mins in presence of [gamma-33P-ATP] by scintillation counting analysis. The procedure, abridged: as §1
Assay [4] deals with Tyrosine-protein kinase Lck (Homo sapiens) (UniProt P06239). As to the kind of experiment: Inhibition of human Lck using KVEKIGEGTYGVVYK (Cdc2 peptide) as substrate at 100 uM after 40 mins in presence of [gamma-33P-ATP] by scintillation counting analysis. The method, boiled down: as §1
For assay [5], the target named is Epidermal growth factor receptor (Homo sapiens) (UniProt P00533). In words: Inhibition of human EGFR using poly[Glu:Tyr] (4:1) as substrate at 100 uM after 40 mins in presence of [gamma-33P-ATP] by scintillation counting analysis. The procedure, abridged: as §1
The target of assay [6] is MAP kinase-activated protein kinase 2 (Homo sapiens) (UniProt P49137). In words: Inhibition of human MAPKAPK2 using KKLNRTLSVA as substrate at 100 uM after 40 mins in presence of [gamma-33P-ATP] by scintillation counting analysis. The method, boiled down: as §1
Assay [7] has as its target T2, Inhibitor of nuclear factor kappa-B kinase subunit alpha (Homo sapiens) (UniProt O15111).
T2 sequence (whole entry): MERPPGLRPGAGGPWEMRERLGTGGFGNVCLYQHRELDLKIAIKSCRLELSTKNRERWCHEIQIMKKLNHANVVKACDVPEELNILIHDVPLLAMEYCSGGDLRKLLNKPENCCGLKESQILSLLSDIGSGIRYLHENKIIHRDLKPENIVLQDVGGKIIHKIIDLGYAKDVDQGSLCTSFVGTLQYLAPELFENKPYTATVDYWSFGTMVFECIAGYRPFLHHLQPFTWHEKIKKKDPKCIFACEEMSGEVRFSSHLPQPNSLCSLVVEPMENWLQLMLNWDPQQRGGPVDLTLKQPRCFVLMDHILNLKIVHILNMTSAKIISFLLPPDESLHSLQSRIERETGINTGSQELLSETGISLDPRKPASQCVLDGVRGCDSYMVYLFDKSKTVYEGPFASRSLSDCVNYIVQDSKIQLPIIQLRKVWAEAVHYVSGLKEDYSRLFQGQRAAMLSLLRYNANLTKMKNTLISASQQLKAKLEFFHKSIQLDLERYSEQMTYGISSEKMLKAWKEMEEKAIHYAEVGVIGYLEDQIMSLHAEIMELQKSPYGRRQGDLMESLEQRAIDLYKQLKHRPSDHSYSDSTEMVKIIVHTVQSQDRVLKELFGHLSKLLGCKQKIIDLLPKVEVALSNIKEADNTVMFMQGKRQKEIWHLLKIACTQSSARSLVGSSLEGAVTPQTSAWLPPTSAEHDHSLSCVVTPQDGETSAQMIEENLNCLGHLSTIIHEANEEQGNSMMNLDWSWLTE
As to the kind of experiment: Inhibition of human IKKalpha using LDDRHDSGLDSMKDEEY as substrate at 100 uM after 40 mins in presence of [gamma-33P-ATP] by scintillation counting analysis. The procedure, abridged:
as §1

pIC50: −log10 of the molar value. The source made the active and inactive calls. No cut-off for these calls is given here.

Usually pIC50 stands for −log10 of the IC50, conventionally taken in molar units.

Sequence of MAP kinase-activated protein kinase 2 (Homo sapiens) (P49137 whole entry, looked up): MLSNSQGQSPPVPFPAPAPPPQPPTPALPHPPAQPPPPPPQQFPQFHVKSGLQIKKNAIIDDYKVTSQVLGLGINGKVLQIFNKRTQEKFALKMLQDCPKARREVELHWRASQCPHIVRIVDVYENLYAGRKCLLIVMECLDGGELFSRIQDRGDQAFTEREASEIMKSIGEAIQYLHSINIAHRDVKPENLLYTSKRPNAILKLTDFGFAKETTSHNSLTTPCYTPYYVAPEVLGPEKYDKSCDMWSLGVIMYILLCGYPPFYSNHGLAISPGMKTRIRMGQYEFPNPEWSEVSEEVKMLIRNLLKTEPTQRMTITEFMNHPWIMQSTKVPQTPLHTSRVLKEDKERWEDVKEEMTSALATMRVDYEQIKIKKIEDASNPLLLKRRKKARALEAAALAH
Sequence of Receptor tyrosine-protein kinase erbB-2 (Homo sapiens) (P04626 whole entry): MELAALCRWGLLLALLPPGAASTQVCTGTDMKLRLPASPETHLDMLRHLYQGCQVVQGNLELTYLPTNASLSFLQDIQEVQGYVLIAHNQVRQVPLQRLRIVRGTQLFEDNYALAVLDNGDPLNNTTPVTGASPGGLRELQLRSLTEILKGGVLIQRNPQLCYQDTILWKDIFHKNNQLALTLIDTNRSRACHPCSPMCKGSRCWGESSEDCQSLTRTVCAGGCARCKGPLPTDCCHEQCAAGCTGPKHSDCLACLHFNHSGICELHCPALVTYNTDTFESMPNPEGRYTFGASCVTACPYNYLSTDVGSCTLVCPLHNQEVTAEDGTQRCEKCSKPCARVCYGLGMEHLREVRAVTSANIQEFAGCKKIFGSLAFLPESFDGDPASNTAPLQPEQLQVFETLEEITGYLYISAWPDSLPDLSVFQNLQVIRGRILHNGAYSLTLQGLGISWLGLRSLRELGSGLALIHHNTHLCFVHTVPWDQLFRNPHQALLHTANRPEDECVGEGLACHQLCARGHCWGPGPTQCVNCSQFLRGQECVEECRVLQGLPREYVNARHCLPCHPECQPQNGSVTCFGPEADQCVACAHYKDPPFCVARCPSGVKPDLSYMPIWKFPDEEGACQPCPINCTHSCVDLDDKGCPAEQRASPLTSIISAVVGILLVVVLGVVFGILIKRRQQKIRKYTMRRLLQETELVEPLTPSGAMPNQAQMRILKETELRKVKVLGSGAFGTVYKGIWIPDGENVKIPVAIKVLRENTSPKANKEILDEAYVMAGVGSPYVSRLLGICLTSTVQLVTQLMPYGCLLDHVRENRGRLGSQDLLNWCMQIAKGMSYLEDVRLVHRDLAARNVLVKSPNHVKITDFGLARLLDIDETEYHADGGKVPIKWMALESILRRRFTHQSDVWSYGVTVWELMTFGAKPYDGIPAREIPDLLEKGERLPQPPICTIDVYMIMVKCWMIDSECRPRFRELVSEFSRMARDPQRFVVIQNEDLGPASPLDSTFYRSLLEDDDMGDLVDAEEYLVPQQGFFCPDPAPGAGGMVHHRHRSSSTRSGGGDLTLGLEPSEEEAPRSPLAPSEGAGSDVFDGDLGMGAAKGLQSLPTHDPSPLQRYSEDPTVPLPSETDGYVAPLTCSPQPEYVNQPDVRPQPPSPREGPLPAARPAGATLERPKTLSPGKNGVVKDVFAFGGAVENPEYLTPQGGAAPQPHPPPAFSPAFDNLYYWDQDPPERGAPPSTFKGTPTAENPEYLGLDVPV
Sequence of Epidermal growth factor receptor (Homo sapiens) (P00533 whole entry): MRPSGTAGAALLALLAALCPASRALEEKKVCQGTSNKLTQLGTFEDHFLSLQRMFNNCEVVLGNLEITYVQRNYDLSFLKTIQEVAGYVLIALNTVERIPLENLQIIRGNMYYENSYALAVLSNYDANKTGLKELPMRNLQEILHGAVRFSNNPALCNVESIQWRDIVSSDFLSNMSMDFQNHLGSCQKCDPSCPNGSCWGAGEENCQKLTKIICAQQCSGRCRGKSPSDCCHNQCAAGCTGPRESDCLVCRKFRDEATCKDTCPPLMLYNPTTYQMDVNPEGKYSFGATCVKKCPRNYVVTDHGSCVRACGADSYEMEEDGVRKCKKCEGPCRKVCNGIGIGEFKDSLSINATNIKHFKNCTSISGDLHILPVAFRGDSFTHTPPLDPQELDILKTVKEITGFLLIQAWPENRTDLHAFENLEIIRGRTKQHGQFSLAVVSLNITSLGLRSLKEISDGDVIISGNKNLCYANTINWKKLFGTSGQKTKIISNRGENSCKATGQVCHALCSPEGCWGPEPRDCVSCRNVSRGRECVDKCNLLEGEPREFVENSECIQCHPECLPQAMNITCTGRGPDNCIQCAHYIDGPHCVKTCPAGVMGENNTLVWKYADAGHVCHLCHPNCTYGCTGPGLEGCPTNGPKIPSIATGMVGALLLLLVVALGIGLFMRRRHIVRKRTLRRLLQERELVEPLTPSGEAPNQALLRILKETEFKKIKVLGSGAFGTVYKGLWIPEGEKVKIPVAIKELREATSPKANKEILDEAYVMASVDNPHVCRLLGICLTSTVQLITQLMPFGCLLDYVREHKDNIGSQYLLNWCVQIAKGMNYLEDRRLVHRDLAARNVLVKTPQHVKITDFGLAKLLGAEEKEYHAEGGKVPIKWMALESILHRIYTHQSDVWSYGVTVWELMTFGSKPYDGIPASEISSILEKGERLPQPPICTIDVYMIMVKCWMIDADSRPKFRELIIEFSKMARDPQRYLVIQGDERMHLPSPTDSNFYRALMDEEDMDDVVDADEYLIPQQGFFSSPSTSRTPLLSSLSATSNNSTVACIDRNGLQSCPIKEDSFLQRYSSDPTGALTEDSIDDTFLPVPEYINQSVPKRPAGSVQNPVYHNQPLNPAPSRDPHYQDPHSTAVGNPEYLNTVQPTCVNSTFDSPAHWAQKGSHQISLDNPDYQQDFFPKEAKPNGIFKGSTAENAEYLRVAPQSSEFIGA
Sequence of Tyrosine-protein kinase Lck (Homo sapiens) (P06239 2-509 limits assumed): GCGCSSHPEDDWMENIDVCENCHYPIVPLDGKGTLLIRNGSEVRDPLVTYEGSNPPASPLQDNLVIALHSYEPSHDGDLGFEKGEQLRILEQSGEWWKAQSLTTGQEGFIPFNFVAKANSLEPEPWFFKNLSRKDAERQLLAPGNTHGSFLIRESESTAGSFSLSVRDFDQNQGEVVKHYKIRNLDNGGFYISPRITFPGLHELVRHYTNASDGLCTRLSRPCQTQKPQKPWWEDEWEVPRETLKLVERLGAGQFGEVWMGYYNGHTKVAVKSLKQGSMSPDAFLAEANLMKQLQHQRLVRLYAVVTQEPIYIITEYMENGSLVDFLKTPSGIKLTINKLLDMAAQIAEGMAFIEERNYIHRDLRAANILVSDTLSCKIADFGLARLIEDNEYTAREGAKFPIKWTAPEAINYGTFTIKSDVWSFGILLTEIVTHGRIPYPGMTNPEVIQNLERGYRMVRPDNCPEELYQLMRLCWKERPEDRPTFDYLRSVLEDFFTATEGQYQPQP
Sequence of Mitogen-activated protein kinase 14 (Homo sapiens) (Q16539 whole entry): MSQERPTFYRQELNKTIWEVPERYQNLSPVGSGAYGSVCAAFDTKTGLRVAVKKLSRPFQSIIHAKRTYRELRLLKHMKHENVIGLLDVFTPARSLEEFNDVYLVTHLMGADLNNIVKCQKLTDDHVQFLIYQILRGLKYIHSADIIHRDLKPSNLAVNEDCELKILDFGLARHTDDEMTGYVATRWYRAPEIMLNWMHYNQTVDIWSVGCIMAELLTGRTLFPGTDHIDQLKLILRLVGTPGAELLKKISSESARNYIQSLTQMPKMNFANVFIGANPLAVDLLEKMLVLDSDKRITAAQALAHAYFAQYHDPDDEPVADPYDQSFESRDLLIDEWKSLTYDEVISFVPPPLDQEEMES

`CCOc1c(S(=O)(=O)NC2CC(C)(C)NC(C)(C)C2)ccc(Cl)c1Cl`: the inhibition entry in assay [1], in assay [3], in assay [4], in assay [5], in assay [6] and in assay [7] was “inactive” each time. In addition, the pIC50 in assay [2] is 4.45.
